Results taken from ChEMBL document CHEMBL1649231, “In vitro activities of panduratin A against clinical Staphylococcus strains” (2009).
Converted amounts (≈) assume the structure as drawn.

Experiments:
Assay type in all cases: functional
Staphylococcus hominis [1] = assay: Bactericidal activity against methicillin-resistant coagulase-negative Staphylococcus hominis after 24 hrs by plate counting method
Staphylococcus hominis [2] = assay: Antimicrobial activity against methicillin-resistant coagulase-negative Staphylococcus hominis assessed as resistant isolates after 24 hrs by broth microdilution method
Staphylococcus simulans [3] = assay: Antimicrobial activity against methicillin-resistant coagulase-negative Staphylococcus simulans assessed as resistant isolates after 24 hrs by broth microdilution method
Staphylococcus hominis [4] = assay: Antimicrobial activity against methicillin-susceptible coagulase-negative Staphylococcus hominis after 24 hrs by broth microdilution method
Procedure, shortened: (§1)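 Clinical isolates came from blood, body fluids, genital secretions, pus or sputum, identified conventionally or by Vitek. MICs were run by CLSI M7-A6 broth microdilution in Mueller-Hinton broth with 5 × 10^5 CFU/ml inoculum. Agents were twofold serially diluted, starting from 10% DMSO. Drug-free and uninoculated controls were included. Plates were incubated aerobically at 37°C for 24 h; MIC is the lowest concentration giving no visible growth.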

[5] = system: Staphylococcus haemolyticus; assay: Antimicrobial activity against methicillin-susceptible coagulase-negative Staphylococcus haemolyticus assessed as susceptible isolates after 24 hrs by broth microdilution method
Staphylococcus simulans [6] = assay: Bactericidal activity against methicillin-susceptible coagulase-negative Staphylococcus simulans after 24 hrs by plate counting method
Procedure, shortened: (§2)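 Clinical staphylococcal isolates from patient body fluids, blood, genital secretions, pus or sputum; species by conventional methods or Vitek. Twofold dilutions in Mueller-Hinton broth, inoculum 5 × 10^5 CFU/ml, 37°C aerobic 24 h (CLSI M7-A6 microdilution). About 100 μl from each well without visible growth spread on MHA; 37°C 24 h. MBC = lowest concentration giving no growth on agar.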

[7] = system: Staphylococcus epidermidis; assay: Antimicrobial activity against methicillin-resistant coagulase-negative Staphylococcus epidermidis after 24 hrs by broth microdilution method; procedure, shortened: as §1
Staphylococcus simulans [8] = assay: Antimicrobial activity against methicillin-susceptible coagulase-negative Staphylococcus simulans assessed as susceptible isolates after 24 hrs by broth microdilution method
Procedure, shortened: (§3)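 Clinical isolates from blood, body fluids, pus, sputum or genital secretions, identified conventionally or by Vitek, were tested alongside ATCC 29213 and ATCC 12228 controls. CLSI M7-A6 broth microdilution in Mueller-Hinton broth used twofold dilutions from a 10% DMSO solution and 5 × 10^5 CFU/ml inoculum. Drug-free and uninoculated wells served as controls; incubation was aerobic at 37°C for 24 h. MIC was the lowest concentration with no visible growth.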

Staphylococcus aureus [9] = assay: Antimicrobial activity against methicillin-resistant Staphylococcus aureus assessed as susceptible isolates after 24 hrs by broth microdilution method
Mammaliicoccus sciuri [10] = assay: Antimicrobial activity against methicillin-susceptible coagulase-negative Staphylococcus sciuri after 24 hrs by broth microdilution method; procedure, shortened: as §1
Staphylococcus hominis [11] = assay: Antimicrobial activity against methicillin-resistant coagulase-negative Staphylococcus hominis assessed as susceptible isolates after 24 hrs by broth microdilution method
Mammaliicoccus sciuri [12] = assay: Antimicrobial activity against methicillin-susceptible coagulase-negative Staphylococcus sciuri assessed as susceptible isolates after 24 hrs by broth microdilution method; procedure, shortened: as §3
Staphylococcus hominis [13] = assay: Antimicrobial activity against methicillin-susceptible coagulase-negative Staphylococcus hominis assessed as susceptible isolates after 24 hrs by broth microdilution method
[14] = system: Staphylococcus epidermidis; assay: Bactericidal activity against methicillin-resistant coagulase-negative Staphylococcus epidermidis after 24 hrs by plate counting method
[15] = system: Staphylococcus epidermidis; assay: Bactericidal activity against methicillin-susceptible coagulase-negative Staphylococcus epidermidis after 24 hrs by plate counting method; procedure, shortened: as §2
[16] = system: Staphylococcus epidermidis; assay: Antimicrobial activity against methicillin-resistant coagulase-negative Staphylococcus epidermidis assessed as susceptible isolates after 24 hrs by broth microdilution method
Staphylococcus aureus [17] = assay: Antimicrobial activity against methicillin-resistant Staphylococcus aureus after 24 hrs by broth microdilution method; procedure, shortened: as §1
[18] = system: Staphylococcus haemolyticus; assay: Antimicrobial activity against methicillin-susceptible coagulase-negative Staphylococcus haemolyticus assessed as resistant isolates after 24 hrs by broth microdilution method
Staphylococcus hominis [19] = assay: Antimicrobial activity against methicillin-susceptible coagulase-negative Staphylococcus hominis assessed as resistant isolates after 24 hrs by broth microdilution method
[20] = system: Staphylococcus epidermidis; assay: Antimicrobial activity against methicillin-resistant coagulase-negative Staphylococcus epidermidis assessed as resistant isolates after 24 hrs by broth microdilution method
[21] = system: Staphylococcus epidermidis; assay: Antimicrobial activity against methicillin-susceptible coagulase-negative Staphylococcus epidermidis assessed as susceptible isolates after 24 hrs by broth microdilution method
Mammaliicoccus sciuri [22] = assay: Antimicrobial activity against methicillin-resistant coagulase-negative Staphylococcus sciuri assessed as resistant isolates after 24 hrs by broth microdilution method
Staphylococcus hominis [23] = assay: Bactericidal activity against methicillin-susceptible coagulase-negative Staphylococcus hominis after 24 hrs by plate counting method; procedure, shortened: as §2
[24] = system: Staphylococcus haemolyticus; assay: Antimicrobial activity against methicillin-susceptible coagulase-negative Staphylococcus haemolyticus after 24 hrs by broth microdilution method; procedure, shortened: as §1
Mammaliicoccus sciuri [25] = assay: Antimicrobial activity against methicillin-resistant coagulase-negative Staphylococcus sciuri after 24 hrs by broth microdilution method; procedure, shortened: as §1
[26] = system: Staphylococcus haemolyticus; assay: Bactericidal activity against methicillin-resistant coagulase-negative Staphylococcus haemolyticus after 24 hrs by plate counting method
Staphylococcus aureus [27] = assay: Antimicrobial activity against methicillin-susceptible Staphylococcus aureus after 24 hrs by broth microdilution method; procedure, shortened: as §1
[28] = system: Staphylococcus haemolyticus; assay: Antimicrobial activity against methicillin-resistant coagulase-negative Staphylococcus haemolyticus assessed as resistant isolates after 24 hrs by broth microdilution method
Staphylococcus aureus [29] = assay: Antimicrobial activity against methicillin-susceptible Staphylococcus aureus assessed as resistant isolates after 24 hrs by broth microdilution method
Staphylococcus simulans [30] = assay: Antimicrobial activity against methicillin-resistant coagulase-negative Staphylococcus simulans after 24 hrs by broth microdilution method; procedure, shortened: as §1
[31] = system: Staphylococcus haemolyticus; assay: Antimicrobial activity against methicillin-resistant coagulase-negative Staphylococcus haemolyticus assessed as susceptible isolates after 24 hrs by broth microdilution method
Staphylococcus simulans [32] = assay: Bactericidal activity against methicillin-resistant coagulase-negative Staphylococcus simulans after 24 hrs by plate counting method; procedure, shortened: as §2
[33] = system: Staphylococcus haemolyticus; assay: Antimicrobial activity against methicillin-resistant coagulase-negative Staphylococcus haemolyticus after 24 hrs by broth microdilution method; procedure, shortened: as §1
Staphylococcus hominis [34] = assay: Antimicrobial activity against methicillin-resistant coagulase-negative Staphylococcus hominis after 24 hrs by broth microdilution method; procedure, shortened: as §1
Mammaliicoccus sciuri [35] = assay: Antimicrobial activity against methicillin-susceptible coagulase-negative Staphylococcus sciuri assessed as resistant isolates after 24 hrs by broth microdilution method
[36] = system: Staphylococcus haemolyticus; assay: Bactericidal activity against methicillin-susceptible coagulase-negative Staphylococcus haemolyticus after 24 hrs by plate counting method; procedure, shortened: as §2
Staphylococcus aureus [37] = assay: Bactericidal activity against methicillin-resistant Staphylococcus aureus after 24 hrs by plate counting method
Staphylococcus aureus [38] = assay: Bactericidal activity against methicillin-susceptible Staphylococcus aureus after 24 hrs by plate counting method; procedure, shortened: as §2
Mammaliicoccus sciuri [39] = assay: Bactericidal activity against methicillin-susceptible coagulase-negative Staphylococcus sciuri after 24 hrs by plate counting method; procedure, shortened: as §2
[40] = system: Staphylococcus epidermidis; assay: Antimicrobial activity against methicillin-susceptible coagulase-negative Staphylococcus epidermidis assessed as resistant isolates after 24 hrs by broth microdilution method
Staphylococcus simulans [41] = assay: Antimicrobial activity against methicillin-susceptible coagulase-negative Staphylococcus simulans after 24 hrs by broth microdilution method; procedure, shortened: as §1
Mammaliicoccus sciuri [42] = assay: Bactericidal activity against methicillin-resistant coagulase-negative Staphylococcus sciuri after 24 hrs by plate counting method; procedure, shortened: as §2
[43] = system: Staphylococcus epidermidis; assay: Antimicrobial activity against methicillin-susceptible coagulase-negative Staphylococcus epidermidis after 24 hrs by broth microdilution method; procedure, shortened: as §1
Staphylococcus aureus [44] = assay: Antimicrobial activity against methicillin-susceptible Staphylococcus aureus assessed as susceptible isolates after 24 hrs by broth microdilution method
Staphylococcus aureus [45] = assay: Antimicrobial activity against methicillin-resistant Staphylococcus aureus assessed as resistant isolates after 24 hrs by broth microdilution method
[46] = Staphylococcus epidermidis, 24 h
[47] = Staphylococcus haemolyticus, 24 h

## Cc1onc(-c2ccccc2)c1C(=O)N[C@@H]1C(=O)N2[C@@H]1SC(C)(C)[C@@H]2C(=O)O [OXACILLIN]
Staphylococcus hominis [1]
  MBC90: 256 µg/mL (≈ 638 µM)
Staphylococcus hominis [1]; Staphylococcus hominis, 24 h
  MBC: 1 µg/mL (≈ 2.49 µM)
Staphylococcus hominis [2]
  Activity: 74%
Staphylococcus simulans [3]
  Activity: 74%
Staphylococcus hominis [4]
  MIC: 0.125 µg/mL (≈ 0.311 µM)
  MIC50: 0.125 µg/mL (≈ 0.311 µM)
  MIC90: 0.5 µg/mL (≈ 1.25 µM)
[5]
  Activity: 96%
Staphylococcus simulans [6]
  MBC50: 2 µg/mL (≈ 4.98 µM)
  MBC90: 8 µg/mL (≈ 19.9 µM)
Staphylococcus simulans [6]; Staphylococcus simulans, 24 h
  MBC: 0.25 µg/mL (≈ 0.623 µM)
[7]
  MIC50: 64 µg/mL (≈ 159 µM)
  MIC90: 64 µg/mL (≈ 159 µM)
Staphylococcus simulans [8]
  Activity: 96%
Staphylococcus aureus [9]
  Activity: 0%
Mammaliicoccus sciuri [10]
  MIC: 0.125 µg/mL (≈ 0.311 µM)
  MIC50: 0.125 µg/mL (≈ 0.311 µM)
  MIC90: 0.5 µg/mL (≈ 1.25 µM)
Staphylococcus hominis [11]
  Activity: 26%
Mammaliicoccus sciuri [12]
  Activity: 96%
Staphylococcus hominis [13]
  Activity: 96%
[14]
  MBC90: 256 µg/mL (≈ 638 µM)
[14]; [46]
  MBC: 1 µg/mL (≈ 2.49 µM)
[15]
  MBC50: 2 µg/mL (≈ 4.98 µM)
  MBC90: 8 µg/mL (≈ 19.9 µM)
[15]; [46]
  MBC: 0.25 µg/mL (≈ 0.623 µM)
[16]
  Activity: 26%
Staphylococcus aureus [17]
  MIC50: 64 µg/mL (≈ 159 µM)
  MIC90: 64 µg/mL (≈ 159 µM)
[18]
  Activity: 4%
Staphylococcus hominis [19]
  Activity: 4%
[20]
  Activity: 74%
[21]
  Activity: 96%
Mammaliicoccus sciuri [22]
  Activity: 74%
Staphylococcus hominis [23]
  MBC50: 2 µg/mL (≈ 4.98 µM)
  MBC90: 8 µg/mL (≈ 19.9 µM)
Staphylococcus hominis [23]; Staphylococcus hominis, 24 h
  MBC: 0.25 µg/mL (≈ 0.623 µM)
[24]
  MIC: 0.125 µg/mL (≈ 0.311 µM)
  MIC50: 0.125 µg/mL (≈ 0.311 µM)
  MIC90: 0.5 µg/mL (≈ 1.25 µM)
Mammaliicoccus sciuri [25]
  MIC50: 64 µg/mL (≈ 159 µM)
  MIC90: 64 µg/mL (≈ 159 µM)
[26]
  MBC90: 256 µg/mL (≈ 638 µM)
[26]; [47]
  MBC: 1 µg/mL (≈ 2.49 µM)
Staphylococcus aureus [27]
  MIC: 0.125 µg/mL (≈ 0.311 µM)
  MIC50: 0.125 µg/mL (≈ 0.311 µM)
  MIC90: 1 µg/mL (≈ 2.49 µM)
[28]
  Activity: 74%
Staphylococcus aureus [29]
  Activity: 11%
Staphylococcus simulans [30]
  MIC50: 64 µg/mL (≈ 159 µM)
  MIC90: 64 µg/mL (≈ 159 µM)
[31]
  Activity: 26%
Staphylococcus simulans [32]
  MBC90: 256 µg/mL (≈ 638 µM)
Staphylococcus simulans [32]; Staphylococcus simulans, 24 h
  MBC: 1 µg/mL (≈ 2.49 µM)
[33]
  MIC50: 64 µg/mL (≈ 159 µM)
  MIC90: 64 µg/mL (≈ 159 µM)
Staphylococcus hominis [34]
  MIC50: 64 µg/mL (≈ 159 µM)
  MIC90: 64 µg/mL (≈ 159 µM)
Mammaliicoccus sciuri [35]
  Activity: 4%
[36]
  MBC50: 2 µg/mL (≈ 4.98 µM)
  MBC90: 8 µg/mL (≈ 19.9 µM)
[36]; [47]
  MBC: 0.25 µg/mL (≈ 0.623 µM)
Staphylococcus aureus [37]
  MBC50: 256 µg/mL (≈ 638 µM)
  MBC90: 512 µg/mL (≈ 1280 µM)
Staphylococcus aureus [37]; Staphylococcus aureus, 24 h
  MBC: 256 µg/mL (≈ 638 µM)
Staphylococcus aureus [38]
  MBC50: 16 µg/mL (≈ 39.9 µM)
  MBC90: 64 µg/mL (≈ 159 µM)
Staphylococcus aureus [38]; Staphylococcus aureus, 24 h
  MBC: 1 µg/mL (≈ 2.49 µM)
Mammaliicoccus sciuri [39]
  MBC50: 2 µg/mL (≈ 4.98 µM)
  MBC90: 8 µg/mL (≈ 19.9 µM)
Mammaliicoccus sciuri [39]; Mammaliicoccus sciuri, 24 h
  MBC: 0.25 µg/mL (≈ 0.623 µM)
[40]
  Activity: 4%
Staphylococcus simulans [41]
  MIC: 0.125 µg/mL (≈ 0.311 µM)
  MIC50: 0.125 µg/mL (≈ 0.311 µM)
  MIC90: 0.5 µg/mL (≈ 1.25 µM)
Mammaliicoccus sciuri [42]
  MBC90: 256 µg/mL (≈ 638 µM)
Mammaliicoccus sciuri [42]; Mammaliicoccus sciuri, 24 h
  MBC: 1 µg/mL (≈ 2.49 µM)
[43]
  MIC: 0.125 µg/mL (≈ 0.311 µM)
  MIC50: 0.125 µg/mL (≈ 0.311 µM)
  MIC90: 0.5 µg/mL (≈ 1.25 µM)
Staphylococcus aureus [44]
  Activity: 89%
Staphylococcus aureus [45]
  Activity: 100%
